From ChEMBL document CHEMBL4130626, “α-Arylidene Diacylglycerol-Lactones (DAG-Lactones) as Selective Ras Guanine-Releasing Protein 3 (RasGRP3) Ligands” (J Med Chem, 2018)

What was measured:
[1] = biological target: Protein kinase C alpha type (Homo sapiens, UniProt P17252); assay: Displacement of [3H]PDBu from full length recombinant human PKCalpha expressed in baculovirus expression system after 5 mins by scintillation counting
Method in brief: (§1)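 Competition of [3H]PDBu binding by polyethylene glycol precipitation, with 100 µg/ml phosphatidylserine and ≤0.003% Triton X-100, 5 min at 37 °C. Proteins: full-length purified human PKCα, PKCε; full-length RasGRP1; MBP-RasGRP3 from E. coli BL21(DE3) induced with 0.3 mM IPTG 6 h at room temperature. Ki mean ± SEM of ≥2 experiments, triplicate points.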

[2] = biological target: T1, Protein kinase C epsilon type (Homo sapiens, UniProt Q02156); assay: Displacement of [3H]PDBu from full length recombinant human PKCepsilon expressed in baculovirus expression system after 5 mins by scintillation counting; method in brief: as §1
T1 sequence (Q02156 whole entry): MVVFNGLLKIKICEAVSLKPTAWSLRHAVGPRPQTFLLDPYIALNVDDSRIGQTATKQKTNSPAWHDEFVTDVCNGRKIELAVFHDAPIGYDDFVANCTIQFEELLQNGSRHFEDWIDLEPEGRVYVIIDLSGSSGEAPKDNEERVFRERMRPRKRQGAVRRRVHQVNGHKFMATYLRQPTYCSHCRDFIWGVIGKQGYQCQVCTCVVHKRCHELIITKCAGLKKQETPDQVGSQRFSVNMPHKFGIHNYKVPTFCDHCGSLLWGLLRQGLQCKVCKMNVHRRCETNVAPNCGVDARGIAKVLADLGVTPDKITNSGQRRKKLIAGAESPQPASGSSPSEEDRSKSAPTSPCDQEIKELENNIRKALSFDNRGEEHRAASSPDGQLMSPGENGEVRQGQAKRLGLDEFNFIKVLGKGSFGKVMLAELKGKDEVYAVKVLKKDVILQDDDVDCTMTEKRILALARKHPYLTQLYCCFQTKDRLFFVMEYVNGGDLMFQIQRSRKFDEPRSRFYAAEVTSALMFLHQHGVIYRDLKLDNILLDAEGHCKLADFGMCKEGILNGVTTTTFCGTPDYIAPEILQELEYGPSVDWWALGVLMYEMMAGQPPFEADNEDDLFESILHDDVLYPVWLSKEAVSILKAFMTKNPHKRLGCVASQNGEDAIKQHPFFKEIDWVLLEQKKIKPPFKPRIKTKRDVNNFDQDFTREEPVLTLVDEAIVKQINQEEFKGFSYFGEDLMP

[3] = biological target: T2, Ras guanyl-releasing protein 3 (Homo sapiens, UniProt Q8IV61); assay: Activation of GFP-tagged RasGRP3 (unknown origin) expressed in HEK293 cells assessed as ERK1/2 phosphorylation after 30 mins by immunoblot method; format: cell-based
T2 sequence (Q8IV61 whole entry): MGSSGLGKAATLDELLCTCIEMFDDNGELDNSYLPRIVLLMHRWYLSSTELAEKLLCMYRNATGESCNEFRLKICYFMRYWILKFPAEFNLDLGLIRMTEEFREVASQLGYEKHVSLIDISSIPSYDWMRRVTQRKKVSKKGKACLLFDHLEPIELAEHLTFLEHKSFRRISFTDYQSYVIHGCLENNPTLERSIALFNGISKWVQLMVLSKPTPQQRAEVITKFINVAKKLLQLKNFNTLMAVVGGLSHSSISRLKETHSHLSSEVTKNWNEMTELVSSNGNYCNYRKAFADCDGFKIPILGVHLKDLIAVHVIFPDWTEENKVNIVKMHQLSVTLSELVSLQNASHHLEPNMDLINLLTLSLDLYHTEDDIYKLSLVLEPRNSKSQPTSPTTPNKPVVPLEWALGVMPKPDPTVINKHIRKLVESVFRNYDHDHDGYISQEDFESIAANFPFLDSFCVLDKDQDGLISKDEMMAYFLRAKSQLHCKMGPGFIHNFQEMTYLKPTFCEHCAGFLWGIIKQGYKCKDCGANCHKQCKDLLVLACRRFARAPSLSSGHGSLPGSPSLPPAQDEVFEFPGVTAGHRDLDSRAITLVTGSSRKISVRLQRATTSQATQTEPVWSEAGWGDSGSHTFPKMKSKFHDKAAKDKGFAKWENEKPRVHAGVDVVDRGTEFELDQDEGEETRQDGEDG
Method in brief: (§2)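 Cells expressing GFP-RasGRP1/3 (HEK293 or LNCaP, 48 h after plating, transfected; expression checked by fluorescence 24-48 h later) or Ramos with endogenous RasGRP3 treated with half-log increasing concentrations (max 10 µM), 1000 nM PMA or DMSO, 37 °C, 30 min, 5% CO2. RasGTP by Raf1 RBD bead pulldown and anti-Pan-Ras immunoblot; pERK by western blot. Band intensities normalized to 1000 nM PMA; EC50 from n = 3.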

[4] = biological target: T3, RAS guanyl-releasing protein 1 (Homo sapiens, UniProt O95267); assay: Activation of GFP-tagged RasGRP1 (unknown origin) expressed in human LNCAP cells assessed as ERK1/2 phosphorylation after 30 mins by immunoblot method; format: cell-based; method in brief: as §2
T3 sequence (O95267 whole entry): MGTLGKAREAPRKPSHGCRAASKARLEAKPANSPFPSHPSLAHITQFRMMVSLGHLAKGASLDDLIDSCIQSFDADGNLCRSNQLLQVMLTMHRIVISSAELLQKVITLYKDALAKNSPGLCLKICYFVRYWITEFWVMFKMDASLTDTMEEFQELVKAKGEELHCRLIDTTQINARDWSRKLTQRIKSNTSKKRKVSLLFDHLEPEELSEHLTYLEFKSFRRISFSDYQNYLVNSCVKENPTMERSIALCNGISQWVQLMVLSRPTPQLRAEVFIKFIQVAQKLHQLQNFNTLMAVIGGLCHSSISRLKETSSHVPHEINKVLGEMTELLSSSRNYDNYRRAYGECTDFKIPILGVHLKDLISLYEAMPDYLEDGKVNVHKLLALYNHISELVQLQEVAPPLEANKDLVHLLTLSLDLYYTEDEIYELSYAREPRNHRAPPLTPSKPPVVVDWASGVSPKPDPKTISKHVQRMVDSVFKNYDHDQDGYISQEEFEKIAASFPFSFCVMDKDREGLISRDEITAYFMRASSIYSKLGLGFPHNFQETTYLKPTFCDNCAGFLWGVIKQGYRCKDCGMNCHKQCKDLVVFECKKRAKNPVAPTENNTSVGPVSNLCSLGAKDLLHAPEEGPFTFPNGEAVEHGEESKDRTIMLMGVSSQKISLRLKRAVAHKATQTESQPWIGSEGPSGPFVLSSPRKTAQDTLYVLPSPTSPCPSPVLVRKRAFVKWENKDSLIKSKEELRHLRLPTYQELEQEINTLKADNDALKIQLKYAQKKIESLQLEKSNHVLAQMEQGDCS

[5] = biological target: T2, Ras guanyl-releasing protein 3; assay: Activation of RasGRP3 in human Ramos cells assessed as ERK1/2 phosphorylation after 30 mins by immunoblot method; format: cell-based; method in brief: as §2
Homo sapiens = species: Homo sapiens; assay: Selectivity ratio of EC50 for PKCdelta (unknown origin) expressed in HEK293 cells harboring GFP-tagged RasGRP1 to EC50 for GFP-tagged RasGRP1 (unknown origin) expressed in HEK293 cells; format: cell-based

Ki [1]: 0.127 µM
Ki [2]: 0.0789 µM
EC50 [3]: 4.66 µM
EC50 [4]: 3.73 µM
EC50 [5]: 6.09 µM
Structure (SMILES): Cn1cc(/C=C2\CC(CO)(COC(=O)C(C)(C)C)OC2=O)c2ccccc21 (stereo unspecified)
Ratio EC50 (Homo sapiens): 14.7
